Source: ChEMBL document CHEMBL1153529, “Synthesis of fluorinated brassinosteroids based on alkene cross-metathesis and preliminary biological assessment” (J Med Chem, 2009)
pIC50: −log10 of the molar value. The source made the active and inactive calls. No cut-off for these calls is given here.

Assays:
BJ = assay: Cytotoxicity against human BJ cells after 72 hrs by calcein-AM assay; format: cell-based
Method in brief: (§1)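 Human normal fibroblast BJ, T-lymphoblastic leukemia CEM and breast carcinoma MCF-7 cells exposed for 72 h to six serial 4-fold dilutions of compound. Surviving cell proportion read by calcein-AM assay and IC50 calculated. Mean ± SD of three independent experiments, each in triplicate. 28-Homocastasterone served as positive control.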

Rattus norvegicus [1] = organism: Rattus norvegicus; assay: Inhibition of [35S]tert-butylbicyclo[ 2.2.2]phosphorothionate binding to GABAA receptor in Wistar rat brain membrane relative to control; format: cell membranes
Method in brief: (§2)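 Male Wistar rat brain membranes incubated 1 h at 37 °C with 2 nM [35S]TBPS and compound at 1 nM to 10 μM, in duplicates. IC50 estimated as the steroid concentration giving half-maximal inhibition of binding. Imax is the maximal suppression of binding.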

[2] = Inhibition of [35S]tert-butylbicyclo[ 2.2.2]phosphorothionate binding to GABAA receptor in Wistar rat brain membrane; format: cell membranes; method in brief: as §2
Rattus norvegicus [3] = organism: Rattus norvegicus; assay: Displacement of [35S]tert-butylbicyclo[ 2.2.2]phosphorothionate from GABAA receptor in Wistar rat brain membrane at 100 nM relative to control; format: cell membranes
Method in brief: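 Membranes from male Wistar rat brain incubated 1 h at 37 °C with 2 nM [35S]TBPS and test compound at 100 nM. Binding expressed as % of buffer-only control samples. Mean ± SD of triplicates or quadruplicates. Kruskal-Wallis global test, then Mann-Whitney-Wilcoxon against control.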

MCF7 = assay: Cytotoxicity against human MCF7 cells after 72 hrs by calcein-AM assay; format: functional, cell-based; details: MCF7, 72 h; method in brief: as §1
CCRF-CEM = assay: Cytotoxicity against human CEM cells after 72 hrs by calcein-AM assay; format: functional, cell-based; method in brief: as §1
Phaseolus vulgaris [4] = assay: Brassinolide type activity in Phaseolus Vulgaris L., cv. Pinto assessed as difference of prolongation of second internode at 0.1 umol/L by second-internode bioassay relative to control; format: functional
Method in brief: (§3)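 Bean second-internode bioassay. Compound applied in lanolin; second-internode length measured 5 days after application. Activity taken as the difference in internode prolongation (mm) between treated and control plants. Reported concentrations were 10^-10, 10^-7 and 10^-12 mol/L. Mean ± SD.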

Phaseolus vulgaris [5] = assay: Brassinolide type activity in Phaseolus Vulgaris L., cv. Pinto assessed as difference of prolongation of second internode at 1 pmol/L by second-internode bioassay relative to control; format: functional; method in brief: as §3

C[C@H]([C@@H](O)[C@H](O)CC(F)(F)C(F)(F)C(F)(F)C(F)(F)C(F)(F)C(F)(F)F)[C@H]1CC[C@H]2[C@@H]3COC(=O)[C@H]4C[C@H](O)[C@H](O)C[C@]4(C)[C@H]3CC[C@]12C
Activity (BJ): Non-toxic
Imax (Rattus norvegicus [1]): 57.9%
pIC50 [2]: 6.05
Activity (Rattus norvegicus [3]): 47.2%
pIC50 (MCF7): < 4.30
pIC50 (CCRF-CEM): < 4.30

C[C@H]([C@@H](O)[C@H](O)CC(F)(F)C(F)(F)C(F)(F)F)[C@H]1CC[C@H]2[C@@H]3COC(=O)[C@H]4C[C@H](O)[C@H](O)C[C@]4(C)[C@H]3CC[C@]12C
Activity (BJ): Non-toxic
Activity (Phaseolus vulgaris [4]): Active
Activity (Rattus norvegicus [3]): 95.1%
pIC50 (MCF7): < 4.30
pIC50 (CCRF-CEM): < 4.30

C[C@H]([C@@H](O)[C@H](O)CC(F)(C(F)(F)F)C(F)(F)F)[C@H]1CC[C@H]2[C@@H]3CC(=O)C4C[C@H](O)[C@H](O)C[C@]4(C)[C@H]3CC[C@]12C (some centres undefined)
Activity (BJ): Non-toxic
pIC50 (MCF7): < 4.30
pIC50 (CCRF-CEM): < 4.30

CC[C@@H](C(C)C)[C@@H](O)[C@H](O)[C@@H](C)[C@H]1CC[C@H]2[C@@H]3CC(=O)[C@H]4C[C@H](O)[C@H](O)C[C@]4(C)[C@H]3CC[C@]12C
Activity (BJ): Non-toxic
pIC50 (MCF7): < 4.30
pIC50 (CCRF-CEM): 4.89

C[C@H]([C@@H](O)[C@H](O)CC(F)(C(F)(F)F)C(F)(F)F)[C@H]1CC[C@H]2[C@@H]3COC(=O)[C@H]4C[C@H](O)[C@H](O)C[C@]4(C)[C@H]3CC[C@]12C
Activity (BJ): Non-toxic
Imax (Rattus norvegicus [1]): 59.4%
Activity (Phaseolus vulgaris [4]): 15.9 mm
Activity (Phaseolus vulgaris [5]): 10.7 mm
pIC50 [2]: 7.00
Activity (Rattus norvegicus [3]): 56.6%
pIC50 (MCF7): < 4.30
pIC50 (CCRF-CEM): < 4.30

CC(=O)[C@H]1CC[C@H]2[C@@H]3CC[C@H]4C[C@H](O)CC[C@]4(C)[C@H]3CC[C@]12C [BREXANOLONE]
Imax (Rattus norvegicus [1]): 79%
pIC50 [2]: 7.10
Activity (Rattus norvegicus [3]): 56.2%

CC(C(O)C(O)CC(F)(F)C(F)(F)C(F)(F)F)C1CCC2C3CC(=O)C4CC(O)C(O)CC4(C)C3CCC12C (centres undefined)
Activity (BJ): Non-toxic
pIC50 (MCF7): 4.32
pIC50 (CCRF-CEM): 4.45

CC(C(O)C(O)CC(F)(F)C(F)(F)C(F)(F)C(F)(F)C(F)(F)C(F)(F)F)C1CCC2C3CC(=O)C4CC(O)C(O)CC4(C)C3CCC12C (centres undefined)
Activity (BJ): Non-toxic
pIC50 (MCF7): < 4.30
pIC50 (CCRF-CEM): < 4.30
